Measured values reported in ChEMBL document CHEMBL1681746, “N-benzylimidazole carboxamides as potent, orally active stearoylCoA desaturase-1 inhibitors” (Bioorg Med Chem Lett, 2011).
Each block holds one compound with its values, some of them ahead of it.

Tests used:
[1] = target: T1, Acyl-CoA desaturase 1 (Rattus norvegicus, UniProt P07308); experiment: Inhibition of rat liver SCD1 using [3H]-stearoylCoA
T1 sequence (P07308 whole entry): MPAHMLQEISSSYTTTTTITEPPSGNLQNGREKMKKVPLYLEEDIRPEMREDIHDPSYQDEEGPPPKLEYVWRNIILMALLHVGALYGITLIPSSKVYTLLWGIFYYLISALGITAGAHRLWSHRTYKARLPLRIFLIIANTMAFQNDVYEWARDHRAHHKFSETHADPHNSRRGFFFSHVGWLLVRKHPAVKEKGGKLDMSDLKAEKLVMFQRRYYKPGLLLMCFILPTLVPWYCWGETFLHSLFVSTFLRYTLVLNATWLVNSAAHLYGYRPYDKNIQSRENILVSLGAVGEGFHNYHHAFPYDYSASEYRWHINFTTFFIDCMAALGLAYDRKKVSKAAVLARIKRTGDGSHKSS

[2] = Intrinsic clearance in human liver microsomes assessed per mg of protein; type: ADME, Microsome
[3] = Oral bioavailability in rat; type: ADME, organism-based; conditions: in vivo
[4] = Half life in po dosed in rat; type: ADME, organism-based; conditions: in vivo
[5] = Volume of distribution at steady state in rat; type: ADME, organism-based; conditions: in vivo, read-out: Vdss
[6] = Clearance in rat; type: ADME, organism-based; conditions: in vivo
[7] = target: T1, Acyl-CoA desaturase 1; experiment: Inhibition of rat liver SCD1 assessed as formation of deuterated oleoylCoA by HTMS assay
In short: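 Rat liver microsomes as enzyme source. RapidFire high-throughput mass spectrometry quantitates deuterated oleoylCoA formed from deuterated stearoylCoA substrate.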

[8] = Intrinsic clearance in rat liver microsomes assessed per mg of protein; type: ADME, Microsome
[9] = target: CYP3A4 (Homo sapiens, UniProt P08684); experiment: Inhibition of CYP3A4 at 3 uM; type: ADME
In short: (§1)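 Percent inhibition of each CYP isoform (1A2, 2C9, 2D6, 3A4) measured at […] test concentration.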

[10] = target: CYP2D6 (Homo sapiens, UniProt P10635); experiment: Inhibition of CYP2D6 at 3 uM; type: ADME; in short: as §1
[11] = target: hERG (Homo sapiens, UniProt Q12809); experiment: Displacement of [3H]-dofetilide from human ERG at 10 uM; conditions: probe [3H]-dofetilide
In short: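 Dofetilide binding assay; percent inhibition measured at […] test concentration.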

[12] = target: T2, CYP1A2 (Homo sapiens, UniProt P05177); experiment: Inhibition of CYP1A2 at 3 uM; type: ADME; in short: as §1
T2 sequence (P05177 whole entry): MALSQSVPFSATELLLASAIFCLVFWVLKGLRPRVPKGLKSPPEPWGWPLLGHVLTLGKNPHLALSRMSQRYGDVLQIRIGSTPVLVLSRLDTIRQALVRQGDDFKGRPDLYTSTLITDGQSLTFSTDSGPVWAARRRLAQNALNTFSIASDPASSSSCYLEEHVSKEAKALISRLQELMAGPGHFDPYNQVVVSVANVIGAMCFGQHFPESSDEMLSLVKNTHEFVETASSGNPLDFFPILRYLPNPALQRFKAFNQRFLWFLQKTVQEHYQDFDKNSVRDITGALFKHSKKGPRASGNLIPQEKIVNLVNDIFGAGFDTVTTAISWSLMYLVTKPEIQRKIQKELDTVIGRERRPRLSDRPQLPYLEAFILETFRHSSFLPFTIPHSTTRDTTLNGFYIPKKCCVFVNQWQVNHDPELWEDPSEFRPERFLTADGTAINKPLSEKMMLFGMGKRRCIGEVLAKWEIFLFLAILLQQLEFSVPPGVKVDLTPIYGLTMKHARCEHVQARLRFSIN

[13] = target: CYP2C9 (Homo sapiens, UniProt P11712); experiment: Inhibition of CYP2C9 at 3 uM; type: ADME; in short: as §1
[14] = target: T3, Stearoyl-CoA desaturase (Homo sapiens, UniProt O00767); experiment: Inhibition of human SCD1
T3 sequence (O00767 whole entry): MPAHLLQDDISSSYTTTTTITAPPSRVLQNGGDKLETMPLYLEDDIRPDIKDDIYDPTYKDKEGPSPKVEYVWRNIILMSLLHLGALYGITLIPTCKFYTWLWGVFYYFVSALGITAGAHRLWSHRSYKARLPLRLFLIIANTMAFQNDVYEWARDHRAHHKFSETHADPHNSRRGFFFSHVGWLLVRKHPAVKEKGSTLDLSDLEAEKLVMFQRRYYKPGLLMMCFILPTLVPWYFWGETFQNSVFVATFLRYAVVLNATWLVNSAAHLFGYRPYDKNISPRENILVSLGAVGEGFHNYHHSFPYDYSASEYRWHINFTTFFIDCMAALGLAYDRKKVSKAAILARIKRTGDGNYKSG
In short: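 Orthogonal assay using tritiated stearoylCoA substrate and human liver microsomes as enzyme source; IC₅₀ determined.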

[15] = Apparent permeability of the compound by PAMPA; type: ADME
[16] = tested on: Rattus norvegicus; experiment: Reduction of desaturation index in po dosed low essential fatty acid diet model of Sprague-Dawley rat plasma after 3 hrs; type: functional, organism-based
In short: (§2)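 Sprague–Dawley rats, n = 8 per dose group, fasted 20 h, then fed low essential fatty acid (LEFA) diet for 24 h. Next day dosed po in 0.5% methylcellulose vehicle. Plasma taken 3 h post dose. Stearic and oleic acid extracted from plasma and quantitated by LC/MS. DI = total oleic:stearic acid ratio; % reduction relative to vehicle group.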

[17] = target: Cytochrome P450 2C9 (Homo sapiens, UniProt P11712); experiment: Inhibition of CYP2C9; type: ADME
[18] = tested on: Plasma; experiment: Free plasma concentration in Sprague-Dawley rat plasma at 30 mg/kg, po; type: ADME, organism-based; set-up: dose 30 mg/kg, route oral; conditions: in vivo
[19] = target: Voltage-gated inwardly rectifying potassium channel KCNH2 (Homo sapiens, UniProt Q12809); experiment: Inhibition of human ERG by patch clamp assay
[20] = target: Cytochrome P450 2D6 (Homo sapiens, UniProt P10635); experiment: Inhibition of CYP2D6; type: ADME
[21] = target: T4, Cytochrome P450 1A2 (Homo sapiens, UniProt P05177); experiment: Inhibition of CYP1A2; type: ADME
T4 sequence (P05177 whole entry): T2 sequence (P05177 whole entry)

[22] = Genotoxicity in Salmonella Typhimurium by Ames test; type: toxicity; conditions: salmonella enterica subsp. enterica serovar typhimurium
[23] = tested on: Plasma; experiment: Free plasma concentration in Sprague-Dawley rat plasma at 10 mg/kg, po; type: ADME, organism-based; set-up: dose 10 mg/kg, route oral; conditions: in vivo
[24] = tested on: Rattus norvegicus; experiment: Reduction of desaturation index in low essential fatty acid diet model of Sprague-Dawley rat plasma at 30 mg/kg, po after 3 hrs; type: functional; set-up: scale not given: the % may be the effect or the level left; in short: as §2
[25] = tested on: Plasma; experiment: Drug level in Sprague-Dawley rat plasma at 10 mg/kg, po; type: ADME, organism-based; set-up: dose 10 mg/kg, route oral; conditions: in vivo
In short: (§3)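 Sprague–Dawley rats, n = 8 per dose group, fasted 20 h, then LEFA diet 24 h. Next day given po doses of 1, 10 or 30 mg/kg in 0.5% methylcellulose. Total drug concentration measured in plasma sampled 3 h post dose.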

[26] = tested on: Plasma; experiment: Drug level in Sprague-Dawley rat plasma at 30 mg/kg, po; type: ADME, organism-based; set-up: dose 30 mg/kg, route oral; conditions: in vivo; in short: as §3
[27] = tested on: Plasma; experiment: Drug level in Sprague-Dawley rat plasma at 1 mg/kg, po; type: ADME, organism-based; set-up: dose 1 mg/kg, route oral; conditions: in vivo; in short: as §3
[28] = tested on: Rattus norvegicus; experiment: Reduction of desaturation index in low essential fatty acid diet model of Sprague-Dawley rat plasma at 10 mg/kg, po after 3 hrs; type: functional; set-up: scale not given: the % may be the effect or the level left; in short: as §2
[29] = tested on: Plasma; experiment: Free plasma concentration in Sprague-Dawley rat plasma at 1 mg/kg, po; type: ADME, organism-based; set-up: dose 1 mg/kg, route oral; conditions: in vivo
[30] = tested on: Rattus norvegicus; experiment: Toxicity in low essential fatty acid diet model of Sprague-Dawley rat ocular tissue assessed as red eye formation at 1 to 30 mg/kg, po after 27 hrs; type: organism-based; set-up: dose 1-30 mg/kg, route oral; conditions: in vivo
In short: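 LEFA-diet Sprague–Dawley rats (n = 8/group) dosed po in 0.5% methylcellulose with plasma sampled at 3 h. Animals then held for observation. Ocular tissues (red eyes) assessed at 27 h post-dose.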

[31] = tested on: Rattus norvegicus; experiment: Reduction of desaturation index in low essential fatty acid diet model of Sprague-Dawley rat plasma at 1 mg/kg, po after 3 hrs; type: functional; set-up: scale not given: the % may be the effect or the level left; in short: as §2
[32] = target: Cytochrome P450 3A4 (Homo sapiens, UniProt P08684); experiment: Inhibition of CYP3A4; type: ADME
[33] = target: Cytochrome P450 2C19 (Homo sapiens, UniProt P33261); experiment: Inhibition of CYP2C19; type: ADME
Cytochrome P450 2C19, sequence (P33261 whole entry): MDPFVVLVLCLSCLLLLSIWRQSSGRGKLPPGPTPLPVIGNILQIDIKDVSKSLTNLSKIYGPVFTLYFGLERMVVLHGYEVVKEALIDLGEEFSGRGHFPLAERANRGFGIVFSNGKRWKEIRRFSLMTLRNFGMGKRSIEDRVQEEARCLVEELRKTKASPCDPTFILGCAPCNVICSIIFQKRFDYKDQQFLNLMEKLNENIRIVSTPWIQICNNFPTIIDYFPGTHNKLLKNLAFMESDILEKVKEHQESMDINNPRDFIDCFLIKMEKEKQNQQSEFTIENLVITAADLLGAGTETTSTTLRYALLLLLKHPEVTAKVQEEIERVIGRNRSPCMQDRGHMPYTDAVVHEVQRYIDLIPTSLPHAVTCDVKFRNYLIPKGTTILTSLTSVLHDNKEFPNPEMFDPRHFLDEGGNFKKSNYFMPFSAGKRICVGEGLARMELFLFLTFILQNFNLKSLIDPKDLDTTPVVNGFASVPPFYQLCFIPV

CYP3A4, sequence (P08684 whole entry, canonical isoform): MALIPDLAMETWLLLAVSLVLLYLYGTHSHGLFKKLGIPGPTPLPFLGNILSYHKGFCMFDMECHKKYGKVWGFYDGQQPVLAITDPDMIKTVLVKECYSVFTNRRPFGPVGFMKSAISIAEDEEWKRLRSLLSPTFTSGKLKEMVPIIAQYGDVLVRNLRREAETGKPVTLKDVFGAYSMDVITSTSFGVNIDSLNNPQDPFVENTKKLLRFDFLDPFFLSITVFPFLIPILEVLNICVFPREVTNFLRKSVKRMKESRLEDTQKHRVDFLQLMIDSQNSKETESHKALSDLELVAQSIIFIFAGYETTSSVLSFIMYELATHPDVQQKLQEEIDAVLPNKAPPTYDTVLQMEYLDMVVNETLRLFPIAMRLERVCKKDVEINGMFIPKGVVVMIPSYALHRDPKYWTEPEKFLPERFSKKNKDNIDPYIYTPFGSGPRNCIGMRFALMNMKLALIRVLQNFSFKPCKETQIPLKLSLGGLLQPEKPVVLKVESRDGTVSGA
Cytochrome P450 3A4, sequence (P08684 whole entry): as the sequence (P08684 whole entry, canonical isoform) above
Cytochrome P450 2C9, sequence (P11712 whole entry): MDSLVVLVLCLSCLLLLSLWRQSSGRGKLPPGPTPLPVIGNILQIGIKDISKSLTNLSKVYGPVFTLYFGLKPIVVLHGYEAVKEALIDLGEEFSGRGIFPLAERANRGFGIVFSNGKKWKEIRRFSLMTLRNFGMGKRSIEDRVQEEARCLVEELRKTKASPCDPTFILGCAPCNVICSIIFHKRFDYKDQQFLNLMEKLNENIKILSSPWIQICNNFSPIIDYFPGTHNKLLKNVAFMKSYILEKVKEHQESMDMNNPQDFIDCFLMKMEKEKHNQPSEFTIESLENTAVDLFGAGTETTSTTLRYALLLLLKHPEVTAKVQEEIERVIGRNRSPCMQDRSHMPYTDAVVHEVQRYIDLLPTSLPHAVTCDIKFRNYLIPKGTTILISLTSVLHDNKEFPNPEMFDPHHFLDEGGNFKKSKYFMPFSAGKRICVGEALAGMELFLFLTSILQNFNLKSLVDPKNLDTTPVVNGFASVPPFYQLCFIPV
CYP2C9, sequence (P11712 whole entry): as above
hERG, sequence (Q12809 whole entry): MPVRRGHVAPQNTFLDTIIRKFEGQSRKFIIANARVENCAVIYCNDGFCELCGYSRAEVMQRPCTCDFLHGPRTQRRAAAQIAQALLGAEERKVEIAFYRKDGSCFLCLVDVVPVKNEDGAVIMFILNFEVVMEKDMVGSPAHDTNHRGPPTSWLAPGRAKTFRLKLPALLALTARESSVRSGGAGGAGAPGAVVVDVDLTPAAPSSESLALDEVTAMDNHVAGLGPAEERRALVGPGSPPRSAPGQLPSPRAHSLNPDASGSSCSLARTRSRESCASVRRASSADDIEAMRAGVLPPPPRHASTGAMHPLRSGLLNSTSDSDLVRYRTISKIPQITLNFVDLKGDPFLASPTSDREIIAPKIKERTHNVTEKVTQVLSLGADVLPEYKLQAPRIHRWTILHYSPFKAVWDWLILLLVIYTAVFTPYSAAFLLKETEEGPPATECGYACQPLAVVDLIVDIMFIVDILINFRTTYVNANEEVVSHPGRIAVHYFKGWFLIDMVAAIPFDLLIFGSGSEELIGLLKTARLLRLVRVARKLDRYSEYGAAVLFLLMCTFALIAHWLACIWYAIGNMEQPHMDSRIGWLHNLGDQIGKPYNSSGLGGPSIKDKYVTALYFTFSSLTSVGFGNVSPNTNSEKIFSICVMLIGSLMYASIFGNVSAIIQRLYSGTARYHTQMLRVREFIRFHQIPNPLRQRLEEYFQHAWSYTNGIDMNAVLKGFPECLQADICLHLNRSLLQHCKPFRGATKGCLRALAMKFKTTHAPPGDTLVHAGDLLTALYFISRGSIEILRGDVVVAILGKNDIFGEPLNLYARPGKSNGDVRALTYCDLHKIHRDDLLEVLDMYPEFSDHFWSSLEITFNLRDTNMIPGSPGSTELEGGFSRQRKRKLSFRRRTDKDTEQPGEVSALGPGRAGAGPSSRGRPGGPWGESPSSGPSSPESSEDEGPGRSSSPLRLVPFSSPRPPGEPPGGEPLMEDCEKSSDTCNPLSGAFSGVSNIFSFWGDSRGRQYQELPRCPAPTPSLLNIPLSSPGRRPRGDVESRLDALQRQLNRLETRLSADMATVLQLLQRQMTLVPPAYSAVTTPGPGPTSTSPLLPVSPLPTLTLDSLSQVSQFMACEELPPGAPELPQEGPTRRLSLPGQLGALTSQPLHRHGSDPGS
Voltage-gated inwardly rectifying potassium channel KCNH2, sequence (Q12809 whole entry): as above
Cytochrome P450 2D6, sequence (P10635 whole entry): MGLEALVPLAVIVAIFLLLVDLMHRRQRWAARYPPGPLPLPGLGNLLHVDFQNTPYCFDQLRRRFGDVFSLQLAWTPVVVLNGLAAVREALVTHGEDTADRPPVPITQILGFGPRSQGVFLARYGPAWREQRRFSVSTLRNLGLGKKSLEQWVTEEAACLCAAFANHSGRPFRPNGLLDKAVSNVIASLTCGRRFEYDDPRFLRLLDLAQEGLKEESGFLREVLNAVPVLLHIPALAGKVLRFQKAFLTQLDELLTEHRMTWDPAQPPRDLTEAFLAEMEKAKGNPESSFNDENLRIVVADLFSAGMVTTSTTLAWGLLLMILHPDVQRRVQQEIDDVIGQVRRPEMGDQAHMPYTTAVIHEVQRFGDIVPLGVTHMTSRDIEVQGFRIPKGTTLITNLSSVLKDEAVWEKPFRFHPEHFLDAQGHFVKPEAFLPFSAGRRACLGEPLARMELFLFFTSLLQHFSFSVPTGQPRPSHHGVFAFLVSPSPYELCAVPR
CYP2D6, sequence (P10635 whole entry): as above

Structure (SMILES): Cn1ccc(NC(=O)c2cnn(Cc3ccc(Cl)c(C(F)(F)F)c3)c2)n1
microsomal CLint [2]: 25.9 µL/min/mg
IC50 [1]: 63 nM
bioavailability [3]: 66%
half-life [4]: 1.3 h
Vd [5]: 0.7 L/kg
clearance [6]: 30 mL/min/kg

Structure (SMILES): Cn1ccc(NC(=O)c2cn(Cc3ccc(Cl)c(C(F)(F)F)c3)nn2)n1
microsomal CLint [2]: < 8 µL/min/mg
IC50 [1]: 33 nM
Vd [5]: 10.2 L/kg
clearance [6]: 641 mL/min/kg

Structure (SMILES): Cn1ccc(NC(=O)c2cn(CC3(CC4CC4)CCC3)cn2)n1
IC50 [1]: 101 nM

Structure (SMILES): Cn1cnc(NC(=O)c2cn(Cc3ccc(Cl)c(C(F)(F)F)c3)cn2)n1
IC50 [1]: 63 nM

Structure (SMILES): Cc1c(C(=O)N=C(N)N)ncn1Cc1ccc(Cl)cc1
IC50 [7]: 68 nM
microsomal CLint [8]: 74.1 µL/min/mg
inhibition at 3 µM [9]: < 1%
microsomal CLint [2]: 15.5 µL/min/mg
inhibition at 3 µM [10]: < 1%
inhibition at 10 µM [11]: 64%
IC50 [1]: 94 nM
inhibition at 3 µM [12]: < 1%
inhibition at 3 µM [13]: < 1%
IC50 [14]: 217 nM
Papp [15]: 2.6 ×10⁻⁶ cm/s

Structure (SMILES): Cn1ncc(NC(=O)c2cn(Cc3cccc(C(F)(F)F)c3)cn2)n1
IC50 [1]: 25 nM

Structure (SMILES): Cn1ccc(NC(=O)c2cn(Cc3cccc(C(F)(F)F)c3)cn2)n1
microsomal CLint [2]: < 8 µL/min/mg
IC50 [1]: 11 nM
Vd [5]: 8.1 L/kg
clearance [6]: 463 mL/min/kg

Structure (SMILES): Cn1ccc(NC(=O)c2cn(Cc3cccc(Cl)c3)cn2)n1
IC50 [1]: 57 nM

Structure (SMILES): Cn1ccc(NC(=O)c2cn(Cc3cccc(OC(F)(F)F)c3)cn2)n1
IC50 [1]: 32 nM
IC50 [14]: 88 nM

Structure (SMILES): Cn1ccc(NC(=O)c2ncn(Cc3cccc(C(F)(F)F)c3)n2)n1
IC50 [1]: 113 nM

Further compounds by falling IC50 [1], results first:

IC50 [1]: 2750 nM
Structure (SMILES): CC(=O)NCCNC(=O)c1cn(Cc2ccc(F)c(C(F)(F)F)c2)cn1

IC50 [1]: 2140 nM
Structure (SMILES): Cn1ccc(NC(=O)c2ccn(Cc3cccc(C(F)(F)F)c3)n2)n1

IC50 [1]: 126 nM
Structure (SMILES): Cn1ccc(NC(=O)c2cn(CCc3ccccc3Cl)cn2)n1

IC50 [1]: 16 nM
Structure (SMILES): Cn1ccc(NC(=O)c2cn(Cc3ccc(Cl)c(C(F)(F)F)c3)cn2)n1

microsomal CLint [8]: < 18 µL/min/mg
IC50 [17]: > 30000 nM
Cp(f) [18]: 2035 nM
microsomal CLint [2]: < 8 µL/min/mg
IC50 [1]: 11.8 nM
bioavailability [3]: 52%
IC50 [20]: > 30000 nM
IC50 [21]: > 30000 nM
Cp(f) [23]: 533.5 nM
Drug uptake [25]: 1703 ng/mL
Drug uptake [26]: 6491 ng/mL
Drug uptake [27]: 56.8 ng/mL
half-life [4]: 2.3 h
Cp(f) [29]: 17.6 nM
Vd [5]: 4.5 L/kg
IC50 [32]: > 30000 nM
clearance [6]: 43 mL/min/kg
IC50 [33]: > 30000 nM
Structure (SMILES): Cc1c(C(=O)Nc2ccn(C)n2)ncn1Cc1cccc(C(F)(F)F)c1
Activity [16]: Dose-dependent effect
IC50 [19]: 28900 nM
Activity [22]: Non-toxic
Activity [24]: 84%
Activity [28]: 85%
Activity [30]: Toxic
Activity [31]: 55%
